From ChEMBL document CHEMBL3992557, “Synthesis and biological evaluation of novel N3-substituted dihydropyrimidine derivatives as T-type calcium channel blockers and their efficacy as analgesics in mouse models of inflammatory pain” (Bioorg Med Chem, 2017)
pIC50: −log10 of the molar value. Activity calls are given as the source filed them.

Experiments:
[1] = biological target: Cav1.2 (voltage-dependent L-type calcium channel subunit alpha-1C) (Rattus norvegicus, UniProt P22002); assay: (§1) Inhibition of GFP-fused rat Cav1.2 expressed in human tsA-201 cells co-expressing Cavbeta1b/Cavalpha2delta1 assessed as tonic block at 10 uM at holding potential of -90 mV by whole cell patch clamp method relative to control; assay type: cell-based
How it was run: (§2)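 tsA-201 cells were co-transfected with rat Cav1.2 plus Cavβ1b and Cavα2δ1 (5 µg each) and a GFP marker, then kept 2 days (30°C after 16-18 h). Whole-cell patch clamp used 20 mM BaCl2 bath, P/4 leak correction, 10 kHz sampling. Tonic resting-state block at 10 µM was given as % current inhibition. Final DMSO ≤0.1%.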

[2] = biological target: T1, Voltage-dependent T-type calcium channel subunit alpha-1H (Homo sapiens, UniProt O95180); assay: Inhibition of GFP-fused Cav3.2-alpha1 (unknown origin) expressed in human tsA-201 cells at 10 uM at holding potential of -110 mV by whole cell patch clamp method relative to control; assay type: cell-based
How it was run: (§3)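 HEK tsA-201 cells transfected by calcium phosphate with channel DNA plus GFP marker, moved to 30°C at 16-18 h, recorded two days later. Whole-cell patch clamp used Ba2+ (20 mM) external solution, pH 7.4, with CsCl-based internal solution. Recordings were P/4 leak-subtracted, 10 kHz sampling. Compound at 10 µM, DMSO ≤0.1% final, reported as % current inhibition. Cav2.2 n=3.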

[3] = biological target: Voltage-dependent L-type calcium channel subunit alpha-1C (Rattus norvegicus, UniProt P22002); assay: as §1; assay type: cell-based; conditions: 10 µM; how it was run: as §2
[4] = biological target: T1, Voltage-dependent T-type calcium channel subunit alpha-1H; assay: Inhibition of GFP-fused Cav3.2-alpha1 (unknown origin) expressed in human tsA-201 cells at holding potential of -110 mV by whole cell patch clamp method; assay type: cell-based
How it was run: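 tsA-201 cells transiently expressing Cav3.2 α1 plus GFP were recorded by whole-cell patch clamp with 20 mM Ba2+ as charge carrier and P/4 leak subtraction. A dose-response curve was fitted to give IC50, n=3 cells per dose. Final DMSO ≤0.1%.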

[5] = biological target: T1, Voltage-dependent T-type calcium channel subunit alpha-1H; assay: Inhibition of GFP-fused Cav3.2-alpha1 (unknown origin) expressed in human tsA-201 cells assessed as half activation potential at 1 uM at holding potential of -110 mV by whole cell patch clamp method (reference value: -30.84 +/- 0.46 mV); assay type: cell-based
[6] = biological target: T1, Voltage-dependent T-type calcium channel subunit alpha-1H; assay: Inhibition of GFP-fused Cav3.2-alpha1 (unknown origin) expressed in human tsA-201 cells assessed as half inactivation potential for steady state inactivation curve at 1 uM at holding potential of -110 mV by whole cell patch clamp method (reference value: -46.27 +/- 0.57 mV); assay type: cell-based
[7] = biological target: T1, Voltage-dependent T-type calcium channel subunit alpha-1H; assay: Inhibition of GFP-fused Cav3.2-alpha1 (unknown origin) expressed in human tsA-201 cells assessed as time required to reach steady state inhibition at 1 uM at holding potential of -110 mV by whole cell patch clamp method; assay type: cell-based
[8] = biological target: Voltage-dependent N-type calcium channel subunit alpha-1B (Homo sapiens) (UniProt Q00975); assay: Inhibition of GFP-fused Cav2.2 (unknown origin) expressed in human tsA-201 cells assessed as at 10 uM by whole cell patch clamp method relative to control; assay type: cell-based; how it was run: as §3
[9] = system: Mus musculus; assay: Analgesic activity in formalin-induced nociception C57BL/6J mouse model assessed as reduction in time spent licking and biting formalin injected paw per 10 uL administered intrathecally 20 mins prior to formalin injection measured up to 30 mins post formalin injection; assay type: functional
How it was run: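 Adult male C57BL/6J mice (7-9 weeks). Intrathecal pretreatment at 0.3, 1 and 3 µg in 10 µl, or vehicle (1% DMSO in PBS, 10 µl). After 20 min, 20 µl of 1.25% formalin injected intraplantar into right hind paw.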

[10] = system: Mus musculus; assay: Analgesic activity in CFA-induced mechanical hyperalgesia C57BL/6J mouse model assessed as mechanical paw withdrawal threshold at 1 ug/10 uL administered intrathecally 2 days after CFA injection measured at 20 to 150 mins post dose; assay type: functional
How it was run: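 C57BL/6J male mice, 7-9 weeks; 30 µl CFA injected into right hind paw; 2 days later single intrathecal dose with vehicle 1% DMSO in PBS. Paw withdrawal threshold measured blinded by digital plantar aesthesiometer at 0, 20, 45, 90 and 150 min after dosing, after ≥1 h habituation. Each paw stimulated three times. n=6 per group; mean ± S.E.M, two-way ANOVA with Bonferroni test.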

[11] = biological target: T1, Voltage-dependent T-type calcium channel subunit alpha-1H; assay: Inhibition of GFP-fused Cav3.2-alpha1 (unknown origin) expressed in human tsA-201 cells assessed as half activation potential at 3 uM at holding potential of -110 mV by whole cell patch clamp method (reference value: -32.07 +/- 0.8 mV); assay type: cell-based
[12] = biological target: T1, Voltage-dependent T-type calcium channel subunit alpha-1H; assay: Inhibition of GFP-fused Cav3.2-alpha1 (unknown origin) expressed in human tsA-201 cells assessed as half inactivation potential for steady state inactivation curve at 3 uM at holding potential of -110 mV by whole cell patch clamp method (reference value: -47.6 +/- 0.87 mV); assay type: cell-based
[13] = biological target: T1, Voltage-dependent T-type calcium channel subunit alpha-1H; assay: Inhibition of GFP-fused Cav3.2-alpha1 (unknown origin) expressed in human tsA-201 cells assessed as time required to reach steady state inhibition at 3 uM at holding potential of -110 mV by whole cell patch clamp method; assay type: cell-based
[14] = system: Mus musculus; assay: Analgesic activity in CFA-induced mechanical hyperalgesia C57BL/6J mouse model assessed as mechanical paw withdrawal threshold at 3 ug/10 uL administered intrathecally 2 days after CFA injection measured at 90 to 150 mins post dose; assay type: functional
How it was run: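 Adult male C57BL/6J mice (7-9 weeks). Right hind paw given 30 µl CFA intraplantar; 2 days later dosed intrathecally at 3 µg/10 µl, vehicle 1% DMSO in PBS. Thresholds read blinded with digital plantar aesthesiometer at 0, 20, 45, 90 and 150 min, each paw tested three times. n=6 mice per group, mean ± S.E.M, two-way ANOVA with Bonferroni post-hoc.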

Chain of Voltage-dependent L-type calcium channel subunit alpha-1C (P22002 whole entry, the tested form may be a part): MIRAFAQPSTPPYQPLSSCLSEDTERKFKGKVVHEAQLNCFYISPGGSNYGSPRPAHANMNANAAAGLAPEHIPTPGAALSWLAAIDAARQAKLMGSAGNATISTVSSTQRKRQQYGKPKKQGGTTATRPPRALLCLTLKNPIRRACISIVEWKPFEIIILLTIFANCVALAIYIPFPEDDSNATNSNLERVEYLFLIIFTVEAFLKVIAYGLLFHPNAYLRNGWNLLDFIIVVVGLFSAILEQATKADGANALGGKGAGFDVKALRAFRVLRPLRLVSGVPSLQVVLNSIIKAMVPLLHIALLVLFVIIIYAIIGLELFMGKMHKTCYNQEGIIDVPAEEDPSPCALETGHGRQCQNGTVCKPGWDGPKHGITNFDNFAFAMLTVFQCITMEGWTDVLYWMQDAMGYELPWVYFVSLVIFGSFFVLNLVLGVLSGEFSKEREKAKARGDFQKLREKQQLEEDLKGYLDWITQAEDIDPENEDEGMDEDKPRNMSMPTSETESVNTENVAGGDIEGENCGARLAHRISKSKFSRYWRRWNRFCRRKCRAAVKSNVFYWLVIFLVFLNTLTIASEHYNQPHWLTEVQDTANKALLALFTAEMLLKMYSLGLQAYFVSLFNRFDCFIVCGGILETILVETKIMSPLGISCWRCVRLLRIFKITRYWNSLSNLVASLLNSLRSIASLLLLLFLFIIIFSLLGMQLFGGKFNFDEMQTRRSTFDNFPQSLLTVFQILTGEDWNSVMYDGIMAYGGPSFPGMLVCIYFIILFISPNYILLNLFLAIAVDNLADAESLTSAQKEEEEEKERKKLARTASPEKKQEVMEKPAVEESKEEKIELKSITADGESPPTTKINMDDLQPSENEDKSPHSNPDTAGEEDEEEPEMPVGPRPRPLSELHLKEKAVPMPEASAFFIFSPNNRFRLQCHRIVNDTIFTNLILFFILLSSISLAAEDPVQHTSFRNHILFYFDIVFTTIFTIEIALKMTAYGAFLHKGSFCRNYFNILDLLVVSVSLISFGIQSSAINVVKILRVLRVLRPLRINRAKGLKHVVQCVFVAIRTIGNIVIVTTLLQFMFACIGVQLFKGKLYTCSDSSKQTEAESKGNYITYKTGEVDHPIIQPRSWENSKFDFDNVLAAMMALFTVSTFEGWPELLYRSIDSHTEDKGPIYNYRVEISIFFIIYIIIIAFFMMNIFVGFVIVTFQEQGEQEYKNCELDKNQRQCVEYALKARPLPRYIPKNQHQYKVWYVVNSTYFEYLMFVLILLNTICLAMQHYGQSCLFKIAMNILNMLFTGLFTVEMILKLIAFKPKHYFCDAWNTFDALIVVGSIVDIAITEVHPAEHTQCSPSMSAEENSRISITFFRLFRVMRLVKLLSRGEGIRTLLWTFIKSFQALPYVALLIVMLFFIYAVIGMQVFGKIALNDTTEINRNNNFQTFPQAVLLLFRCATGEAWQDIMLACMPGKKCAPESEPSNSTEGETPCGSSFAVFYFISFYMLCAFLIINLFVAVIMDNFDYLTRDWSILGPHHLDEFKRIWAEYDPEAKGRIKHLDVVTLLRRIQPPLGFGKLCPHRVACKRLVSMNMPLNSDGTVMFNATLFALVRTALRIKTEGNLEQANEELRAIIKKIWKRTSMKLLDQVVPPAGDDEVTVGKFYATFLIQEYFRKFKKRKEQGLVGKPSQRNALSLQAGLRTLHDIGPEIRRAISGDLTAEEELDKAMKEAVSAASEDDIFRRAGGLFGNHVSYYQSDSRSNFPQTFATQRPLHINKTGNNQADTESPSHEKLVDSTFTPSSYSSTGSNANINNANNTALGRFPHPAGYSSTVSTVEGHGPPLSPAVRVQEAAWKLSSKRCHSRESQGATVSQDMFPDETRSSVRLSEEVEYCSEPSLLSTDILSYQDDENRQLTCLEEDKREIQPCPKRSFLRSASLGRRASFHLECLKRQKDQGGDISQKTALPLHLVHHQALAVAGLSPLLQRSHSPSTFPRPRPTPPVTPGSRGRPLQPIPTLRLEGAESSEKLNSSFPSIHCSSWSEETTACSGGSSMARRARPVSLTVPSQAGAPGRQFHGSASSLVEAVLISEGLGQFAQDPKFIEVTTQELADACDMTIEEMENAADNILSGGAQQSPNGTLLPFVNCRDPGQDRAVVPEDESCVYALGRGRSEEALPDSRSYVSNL
Chain of Cav1.2 (voltage-dependent L-type calcium channel subunit alpha-1C) (P22002 whole entry, the tested form may be a part): as above
T1 sequence (O95180 whole entry, the tested form may be a part): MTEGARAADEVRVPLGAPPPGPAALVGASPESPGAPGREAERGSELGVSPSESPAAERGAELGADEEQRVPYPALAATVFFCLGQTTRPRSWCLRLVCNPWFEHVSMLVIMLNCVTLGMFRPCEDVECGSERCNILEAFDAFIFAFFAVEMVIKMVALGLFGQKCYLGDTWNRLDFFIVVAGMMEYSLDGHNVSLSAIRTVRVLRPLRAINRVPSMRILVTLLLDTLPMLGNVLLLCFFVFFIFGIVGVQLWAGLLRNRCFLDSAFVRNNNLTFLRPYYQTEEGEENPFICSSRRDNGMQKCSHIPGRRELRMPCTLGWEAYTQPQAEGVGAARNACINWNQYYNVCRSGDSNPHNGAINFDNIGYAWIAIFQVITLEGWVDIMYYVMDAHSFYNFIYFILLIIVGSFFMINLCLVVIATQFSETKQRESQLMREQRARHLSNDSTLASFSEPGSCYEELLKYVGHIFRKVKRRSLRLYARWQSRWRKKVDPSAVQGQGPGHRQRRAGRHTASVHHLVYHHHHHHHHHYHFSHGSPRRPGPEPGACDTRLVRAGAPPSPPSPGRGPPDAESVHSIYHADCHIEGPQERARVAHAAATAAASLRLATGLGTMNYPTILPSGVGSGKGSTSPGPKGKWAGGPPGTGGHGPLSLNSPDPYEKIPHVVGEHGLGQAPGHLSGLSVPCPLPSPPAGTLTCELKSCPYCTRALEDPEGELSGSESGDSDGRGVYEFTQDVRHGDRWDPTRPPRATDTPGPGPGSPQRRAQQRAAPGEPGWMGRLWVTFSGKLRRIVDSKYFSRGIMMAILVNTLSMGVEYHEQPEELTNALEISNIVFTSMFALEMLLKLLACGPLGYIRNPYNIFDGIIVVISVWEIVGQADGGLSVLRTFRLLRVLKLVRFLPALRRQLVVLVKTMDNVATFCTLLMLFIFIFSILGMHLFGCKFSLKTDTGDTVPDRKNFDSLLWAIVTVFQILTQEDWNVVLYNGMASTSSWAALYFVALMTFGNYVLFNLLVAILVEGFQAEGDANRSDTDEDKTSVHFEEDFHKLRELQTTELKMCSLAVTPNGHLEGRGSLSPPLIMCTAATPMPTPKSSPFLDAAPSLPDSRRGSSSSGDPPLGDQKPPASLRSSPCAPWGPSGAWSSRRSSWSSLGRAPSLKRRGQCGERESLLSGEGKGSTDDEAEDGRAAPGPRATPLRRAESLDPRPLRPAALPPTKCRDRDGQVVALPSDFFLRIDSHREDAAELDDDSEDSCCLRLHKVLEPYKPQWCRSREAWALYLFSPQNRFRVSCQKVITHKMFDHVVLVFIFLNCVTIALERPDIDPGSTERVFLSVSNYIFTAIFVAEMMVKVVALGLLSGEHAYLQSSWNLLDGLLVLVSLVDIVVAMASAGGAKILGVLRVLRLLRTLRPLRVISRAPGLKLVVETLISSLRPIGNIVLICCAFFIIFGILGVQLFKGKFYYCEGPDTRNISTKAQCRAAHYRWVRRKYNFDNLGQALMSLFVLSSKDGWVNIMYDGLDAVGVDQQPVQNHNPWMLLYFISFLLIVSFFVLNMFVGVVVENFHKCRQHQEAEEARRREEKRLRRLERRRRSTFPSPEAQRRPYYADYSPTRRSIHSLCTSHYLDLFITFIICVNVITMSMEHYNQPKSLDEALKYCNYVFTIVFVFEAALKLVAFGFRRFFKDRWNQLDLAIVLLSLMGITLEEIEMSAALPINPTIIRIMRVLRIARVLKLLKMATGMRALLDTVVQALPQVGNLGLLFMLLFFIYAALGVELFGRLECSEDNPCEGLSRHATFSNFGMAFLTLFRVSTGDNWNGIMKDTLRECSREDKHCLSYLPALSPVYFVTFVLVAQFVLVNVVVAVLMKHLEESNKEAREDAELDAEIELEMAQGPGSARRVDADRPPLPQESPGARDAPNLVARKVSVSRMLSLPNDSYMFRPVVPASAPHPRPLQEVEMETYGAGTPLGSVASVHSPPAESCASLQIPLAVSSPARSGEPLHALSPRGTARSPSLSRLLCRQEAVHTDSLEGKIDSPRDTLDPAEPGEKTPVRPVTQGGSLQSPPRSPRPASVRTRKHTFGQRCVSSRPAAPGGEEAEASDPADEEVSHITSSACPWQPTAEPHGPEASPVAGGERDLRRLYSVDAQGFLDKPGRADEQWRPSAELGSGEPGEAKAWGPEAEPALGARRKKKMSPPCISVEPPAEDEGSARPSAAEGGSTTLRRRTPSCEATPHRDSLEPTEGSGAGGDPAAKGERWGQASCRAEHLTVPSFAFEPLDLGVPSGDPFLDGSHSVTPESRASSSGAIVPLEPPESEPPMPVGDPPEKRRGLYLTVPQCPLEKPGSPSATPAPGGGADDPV

## CCOC(=O)C1=C(C)NC(=O)N(CCC(=O)N/N=C2/C(=O)Nc3ccccc32)C1c1cccc([N+](=O)[O-])c1 (centres undefined)
[1]
  inhibition at 10 µM: 50%
[2]
  inhibition: 50%

## CCOC(=O)C1=C(C)NC(=O)N(CCC(=O)N/N=C/c2ccc(F)cc2)C1c1cccc([N+](=O)[O-])c1 (centres undefined)
[1]
  inhibition at 10 µM: 60 to 85%
[2]
  inhibition: 70 to 95%

## CCOC(=O)C1=C(C)NC(=O)N(CCC(=O)N/N=C\C=C\c2ccccc2)C1c1cccc([N+](=O)[O-])c1 (centres undefined)
[1]
  inhibition at 10 µM: 60 to 85%
[2]
  inhibition: 70 to 95%

## CCOC(=O)C1=C(C)NC(=O)N(CCC(=O)NNC(=S)NC(c2ccccc2)c2ccccc2)C1c1cccc([N+](=O)[O-])c1 (centres undefined)
[3]
  inhibition (INH): Not Active
[2]
  inhibition: 70 to 95%
[4]
  pIC50: 6.47
[5]
  V1/2: -30.6 mV
[6]
  Activity: -51.2 mV
[7]
  TIME: 0.133 to 0.167 h
[8]
  inhibition: 7.64%
[9]
  MED: 1 µg
[10]
  Activity: Active

## CCOC(=O)C1=C(C)NC(=O)N(CCC(=O)N/N=C/C(c2ccccc2)c2ccccc2)C1c1cccc([N+](=O)[O-])c1 (centres undefined)
[1]
  inhibition at 10 µM: 60 to 85%
[2]
  inhibition: 70 to 95%

## CCOC(=O)C1=C(C)NC(=O)N(CCc2nnc(Nc3ccccc3)o2)C1c1cccc([N+](=O)[O-])c1 (centres undefined)
[3]
  inhibition (INH): Not Active
[2]
  inhibition: 70 to 95%

## CCOC(=O)C1=C(C)NC(=O)N(CCC(=O)N/N=c2\scc(-c3ccc(F)cc3)n2-c2ccccc2)C1c1cccc([N+](=O)[O-])c1 (centres undefined)
[3]
  inhibition (INH): Not Active
[2]
  inhibition: inactive

## CCOC(=O)C1=C(C)NC(=O)N(CCC(=O)N/N=C/c2ccccc2)C1c1cccc([N+](=O)[O-])c1 (centres undefined)
[1]
  inhibition at 10 µM: 60 to 85%
[2]
  inhibition: 70 to 95%
[4]
  pIC50: 5.47
[11]
  V1/2: -29.3 mV
[12]
  Activity: -48.8 mV
[13]
  TIME: 0.133 to 0.167 h
[8]
  inhibition: 31.9%
[9]
  Activity: Dose-dependent effect
  MED: 3 µg
[14]
  Activity: Active

## CCOC(=O)C1=C(C)NC(=O)N(CCC(=O)NNC(=S)Nc2ccccc2)C1c1cccc([N+](=O)[O-])c1 (centres undefined)
[3]
  inhibition (INH): Not Active
[2]
  inhibition: inactive

## CCOC(=O)C1=C(C)NC(=O)N(CCC(=O)N/N=C(/C)c2ccccc2)C1c1cccc([N+](=O)[O-])c1 (centres undefined)
[1]
  inhibition at 10 µM: 60 to 85%
[2]
  inhibition: 70 to 95%

## CCOC(=O)C1=C(C)NC(=O)N(CC/C(=N/N(C(C)=O)C(C)=O)OC(C)=O)C1c1cccc([N+](=O)[O-])c1 (centres undefined)
[3]
  inhibition (INH): Not Active
[2]
  inhibition: inactive

## CCOC(=O)C1=C(C)NC(=O)N(CCC(=O)N/N=C(/C)CC(c2ccccc2)c2ccccc2)C1c1cccc([N+](=O)[O-])c1 (centres undefined)
[1]
  inhibition at 10 µM: 60 to 85%
[2]
  inhibition: 70 to 95%

## CCOC(=O)C1=C(C)NC(=O)N(CCC(=O)N/N=C2/SCC(=O)N2c2ccccc2)C1c1cccc([N+](=O)[O-])c1 (centres undefined)
[3]
  inhibition (INH): Not Active
[2]
  inhibition: inactive

## CCOC(=O)C1=C(C)NC(=O)N(CCC(=O)N/N=C2/SCC(=O)N2c2ccc(C)cc2)C1c1cccc([N+](=O)[O-])c1 (centres undefined)
[2]
  inhibition: 70 to 95%

## CCOC(=O)C/C(C)=N\NC(=O)CCN1C(=O)NC(C)=C(C(=O)OCC)C1c1cccc([N+](=O)[O-])c1 (centres undefined)
[3]
  inhibition (INH): Not Active
[2]
  inhibition: inactive

## CCOC(=O)C1=C(C)NC(=O)N(CCC(=O)NNS(=O)(=O)c2ccccc2)C1c1cccc([N+](=O)[O-])c1 (centres undefined)
[1]
  inhibition at 10 µM: 50%
[2]
  inhibition: 50%

## CCOC(=O)C1=C(C)NC(=O)N(CCC(=O)N/N=C(/C)C(c2ccccc2)c2ccccc2)C1c1cccc([N+](=O)[O-])c1 (centres undefined)
[3]
  inhibition (INH): Not Active
[2]
  inhibition: inactive

## CCOC(=O)C1=C(C)NC(=O)N(CCc2nnc(Nc3ccccc3)s2)C1c1cccc([N+](=O)[O-])c1 (centres undefined)
[3]
  inhibition (INH): Not Active
[2]
  inhibition: 70 to 95%

## CCOC(=O)C1=C(C)NC(=O)N(CCC(=O)N/N=C(/C)c2ccc(F)cc2)C1c1cccc([N+](=O)[O-])c1 (centres undefined)
[1]
  inhibition at 10 µM: 60 to 85%
[2]
  inhibition: 70 to 95%

## CCOC(=O)C1=C(C)NC(=O)N(CCC(=O)n2nc(C)cc2C)C1c1cccc([N+](=O)[O-])c1 (centres undefined)
[3]
  inhibition (INH): Not Active
[2]
  inhibition: inactive
